# Laboratory results: ChEMBL document CHEMBL1806473, “Structure-based optimization of click-based histone deacetylase inhibitors” (Eur J Med Chem, 2011)
# What was measured:
# Histone deacetylase = test: Inhibition of HDAC in human HeLa cells using Ac-Arg-Gly-Lys(Ac)-AMC as fluorescent substrate after 20 mins by fluorescence assay; assay type: cell-based
# MOLT-4 [1] = test: Antiproliferative activity against human MOLT4 cells by SRB assay; assay type: functional
# In short: (§1)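 Tested in the NCI in vitro human tumor cell line screen, run by the National Cancer Institute. Each compound was given at five concentrations (100, 10, 1.0, 0.1 and 0.01 μM). GI50 is the drug concentration that reduces growth of treated cells to half that of control cells during drug incubation, judged from the SRB signal.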
# RPMI-8226 [2] = test: Antiproliferative activity against human RPMI8226 cells by SRB assay; assay type: functional; in short: as §1
# SR [3] = test: Antiproliferative activity against human SR cells by SRB assay; assay type: functional
# In short: (§2)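 Cell growth was tested in the NIH in vitro disease-oriented human tumor cell line screen, which NCI ran for these compounds. Compounds were tested at five concentrations (100, 10, 1.0, 0.1 and 0.01 μM), and growth was read by SRB signal. GI50 is the drug concentration that reduces growth of treated cells to half that of control cells during drug incubation.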
# EKVX [4] = test: Antiproliferative activity against human EKVX cells by SRB assay; assay type: functional; in short: as §1
# HOP-62 [5] = test: Antiproliferative activity against human HOP62 cells by SRB assay; assay type: functional; in short: as §1
# NCI-H226 [6] = test: Antiproliferative activity against human NCI-H226 cells by SRB assay; assay type: functional; in short: as §1
# NCI-H23 [7] = test: Antiproliferative activity against human NCI-H23 cells by SRB assay; assay type: functional; in short: as §1
# NCI-H322M = test: Antiproliferative activity against human NCI-H322M cells by SRB assay; assay type: functional; in short: as §1
# NCI-H460 [8] = test: Antiproliferative activity against human NCI-H460 cells by SRB assay; assay type: functional; in short: as §1
# NCI-H522 [9] = test: Antiproliferative activity against human NCI-H522 cells by SRB assay; assay type: functional; in short: as §1
# HT-29 [10] = test: Antiproliferative activity against human HT-29 cells by SRB assay; assay type: functional; in short: as §1
# KM12 = test: Antiproliferative activity against human KM12 cells by SRB assay; assay type: functional; in short: as §1
# SF-268 = test: Antiproliferative activity against human SF268 cells by SRB assay; assay type: functional; in short: as §1
# SF-295 = test: Antiproliferative activity against human SF295 cells by SRB assay; assay type: functional; in short: as §1
# SF-539 [11] = test: Antiproliferative activity against human SF539 cells by SRB assay; assay type: functional; in short: as §1
# U-251 = test: Antiproliferative activity against human U251 cells by SRB assay; assay type: functional; in short: as §2
# Malme-3M [12] = test: Antiproliferative activity against human MALME-3M cells by SRB assay; assay type: functional; in short: as §1
# MDA-MB-435 = test: Antiproliferative activity against human MDA-MB-435 cells by SRB assay; assay type: functional; in short: as §1
# SK-MEL-5 = test: Antiproliferative activity against human SK-MEL-5 cells by SRB assay; assay type: functional; in short: as §1
# UACC-62 [13] = test: Antiproliferative activity against human UACC62 cells by SRB assay; assay type: functional; in short: as §2
# IGROV-1 [14] = test: Antiproliferative activity against human IGROV1 cells by SRB assay; assay type: functional; in short: as §1
# OVCAR-3 = test: Antiproliferative activity against human OVCAR3 cells by SRB assay; assay type: functional; in short: as §1
# SK-OV-3 [15] = test: Antiproliferative activity against human SKOV3 cells by SRB assay; assay type: functional; in short: as §1
# ACHN [16] = test: Antiproliferative activity against human ACHN cells by SRB assay; assay type: functional; in short: as §1
# PC-3 = test: Antiproliferative activity against human PC3 cells by SRB assay; assay type: functional; in short: as §1
# MCF7 [17] = test: Antiproliferative activity against human MCF7 cells by SRB assay; assay type: functional; in short: as §1
# MDA-MB-231 = test: Antiproliferative activity against human MDA-MB-231 cells by SRB assay; assay type: functional; in short: as §1
# BT-549 [18] = test: Antiproliferative activity against human BT549 cells by SRB assay; assay type: functional; in short: as §1
# HL-60(TB) = test: Cytotoxicity against human HL-60(TB) cells; assay type: cell-based
# K562 = test: Cytotoxicity against human K562 cells; assay type: cell-based
# MOLT-4 [19] = test: Cytotoxicity against human MOLT4 cells; assay type: cell-based
# RPMI-8226 [20] = test: Cytotoxicity against human RPMI8226 cells; assay type: cell-based
# In short: (§3)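 Tested in the NCI in vitro disease-oriented human tumour cell line screen, with screening performed by NCI. Growth was read by SRB signal over the drug incubation period at five concentrations: 100, 10, 1.0, 0.1 and 0.01 μM. GI50 is the concentration that reduces growth of treated cells to half that of control cells.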
# SR [21] = test: Cytotoxicity against human SR cells; assay type: cell-based
# In short: (§4)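 Screened by NCI in its in vitro disease-oriented human tumour cell line panel. Compounds tested at five concentrations (100, 10, 1.0, 0.1 and 0.01 μM). Growth read by sulforhodamine B (SRB) signal. GI50 is the concentration reducing growth of treated cells to half that of control cells during the drug incubation.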
# A549 = test: Cytotoxicity against human A549 cells; assay type: cell-based; in short: as §3
# EKVX [22] = test: Cytotoxicity against human EKVX cells; assay type: cell-based; in short: as §3
# HOP-62 [23] = test: Cytotoxicity against human HOP62 cells; assay type: cell-based; in short: as §3
# NCI-H226 [24] = test: Cytotoxicity against human NCI-H226 cells; assay type: cell-based
# NCI-H23 [25] = test: Cytotoxicity against human NCI-H23 cells; assay type: cell-based
# NCI-H460 [26] = test: Cytotoxicity against human NCI-H460 cells; assay type: cell-based
# NCI-H522 [27] = test: Cytotoxicity against human NCI-H522 cells; assay type: cell-based; in short: as §3
# HCT-15 = test: Cytotoxicity against human HCT15 cells; assay type: cell-based; in short: as §3
# HT-29 [28] = test: Cytotoxicity against human HT-29 cells; assay type: cell-based; in short: as §3
# SF-539 [29] = test: Cytotoxicity against human SF539 cells; assay type: cell-based; in short: as §3
# SNB-75 = test: Cytotoxicity against human SNB75 cells; assay type: cell-based; in short: as §4
# LOX IMVI = test: Cytotoxicity against human LOXIMVI cells; assay type: cell-based
# Malme-3M [30] = test: Cytotoxicity against human MALME-3M cells; assay type: cell-based; in short: as §3
# SK-MEL-2 = test: Cytotoxicity against human SK-MEL-2 cells; assay type: cell-based; in short: as §3
# UACC-62 [31] = test: Cytotoxicity against human UACC62 cells; assay type: cell-based; in short: as §4
# IGROV-1 [32] = test: Cytotoxicity against human IGROV1 cells; assay type: cell-based
# SK-OV-3 [33] = test: Cytotoxicity against human SKOV3 cells; assay type: cell-based
# 786-0 = test: Cytotoxicity against human 786-0 cells; assay type: cell-based
# ACHN [34] = test: Cytotoxicity against human ACHN cells; assay type: cell-based
# CAKI-1 = test: Cytotoxicity against human Caki1 cells; assay type: cell-based
# RXF 393 = test: Cytotoxicity against human RXF393 cells; assay type: cell-based; in short: as §3
# SN12C = test: Cytotoxicity against human SN12C cells; assay type: cell-based; in short: as §4
# DU-145 = test: Cytotoxicity against human DU145 cells; assay type: cell-based; in short: as §3
# MCF7 [35] = test: Cytotoxicity against human MCF7 cells; assay type: cell-based
# [36] = Cytotoxicity against human Hs 578T cells; assay type: cell-based
# BT-549 [37] = test: Cytotoxicity against human BT549 cells; assay type: cell-based
smiles,measurement,setting,value
CC(C)C(/C=C/c1ccccc1)n1cc(/C=C/C(=O)NO)nn1 (stereo not given),IC50,Histone deacetylase,0.022 µM
same,GI50,MOLT-4 [1],0.427 µM
same,GI50,RPMI-8226 [2],0.317 µM
same,GI50,SR [3],0.213 µM
same,GI50,EKVX [4],1.81 µM
same,GI50,HOP-62 [5],1.24 µM
same,GI50,NCI-H226 [6],2.38 µM
same,GI50,NCI-H23 [7],1.64 µM
same,GI50,NCI-H322M,1.36 µM
same,GI50,NCI-H460 [8],0.761 µM
same,GI50,NCI-H522 [9],0.582 µM
same,GI50,HT-29 [10],0.827 µM
same,GI50,KM12,1.22 µM
same,GI50,SF-268,1.87 µM
same,GI50,SF-295,1.47 µM
same,GI50,SF-539 [11],1.19 µM
same,GI50,U-251,1.13 µM
same,GI50,Malme-3M [12],0.311 µM
same,GI50,MDA-MB-435,0.719 µM
same,GI50,SK-MEL-5,0.73 µM
same,GI50,UACC-62 [13],0.642 µM
same,GI50,IGROV-1 [14],1.08 µM
same,GI50,OVCAR-3,1.53 µM
same,GI50,SK-OV-3 [15],1.49 µM
same,GI50,ACHN [16],1.21 µM
same,GI50,PC-3,1.65 µM
same,GI50,MCF7 [17],1.32 µM
same,GI50,MDA-MB-231,1.97 µM
same,GI50,BT-549 [18],3.28 µM
same,LC50,HL-60(TB),> 100 µM
same,LC50,K562,> 100 µM
same,LC50,MOLT-4 [19],> 100 µM
same,LC50,RPMI-8226 [20],> 100 µM
same,LC50,SR [21],> 100 µM
same,LC50,A549,88.7 µM
same,LC50,EKVX [22],> 100 µM
same,LC50,HOP-62 [23],23.4 µM
same,LC50,NCI-H226 [24],40.1 µM
same,LC50,NCI-H23 [25],12.6 µM
same,LC50,NCI-H460 [26],42.9 µM
same,LC50,NCI-H522 [27],8.48 µM
same,LC50,HCT-15,> 100 µM
same,LC50,HT-29 [28],> 100 µM
same,LC50,SF-539 [29],8.21 µM
same,LC50,SNB-75,38.3 µM
same,LC50,LOX IMVI,5.47 µM
same,LC50,Malme-3M [30],68.4 µM
same,LC50,SK-MEL-2,> 100 µM
same,LC50,UACC-62 [31],6.61 µM
same,LC50,IGROV-1 [32],31.6 µM
same,LC50,SK-OV-3 [33],27.8 µM
same,LC50,786-0,6.74 µM
same,LC50,ACHN [34],71.1 µM
same,LC50,CAKI-1,6.3 µM
same,LC50,RXF 393,7.68 µM
same,LC50,SN12C,> 100 µM
same,LC50,DU-145,> 100 µM
same,LC50,MCF7 [35],> 100 µM
same,LC50,[36],> 100 µM
same,LC50,BT-549 [37],> 100 µM
